{"data": "Assay results collected from several papers"}
{"Compound": "CCCCCn1cc(C(=O)Nc2cccc3ccccc23)c2ccccc21", "host": "male Long-Evans rat", "matrix": "plasma", "route": "intraperitoneal", "dose": "3 mg/kg", "Cmax": "296 ng/mL"}
{"Compound": "[2H]C([2H])([2H])n1cc2cc(Nc3nc(=O)n(Cc4ncn(C)n4)c(=O)n3Cc3cc(F)c(F)cc3F)c(Cl)cc2n1", "host": "male Sprague-Dawley rat", "matrix": "plasma", "route": "intravenous", "dose": "5 mg/kg", "Cmax": "23900 ng/mL"}
{"Compound": "C#Cc1ccc2c(c1)C(c1ccccn1)=NCc1c(-c3cnco3)ncn1-2", "host": "rat", "matrix": "plasma", "route": "oral", "dose": "2 mg/kg", "Cmax": "395 nM"}
{"Compound": "Cl.Cl.O=C(CCN1CCCCC1)c1ccc(-c2ccc(C(=O)CCN3CCCCC3)cc2)cc1", "host": "Sprague-Dawley rat", "matrix": "plasma", "route": "intravenous", "dose": "5 mg/kg", "Cmax": "725 ng/mL"}
{"Compound": "COc1ccc2c3c1O[C@H]1C[C@@H](OC(=O)c4ccccc4)C=C[C@@]31CCN(C)C2", "host": "rat", "matrix": "brain", "route": "intravenous", "dose": "5 mg/kg", "Cmax": "13600 ng/g"}
{"Compound": "COC(=O)C(NC(=O)c1cn(CCCCCF)c2ccccc12)C(C)(C)C (stereo not drawn)", "host": "male Sprague-Dawley rat", "matrix": "plasma", "route": "subcutaneous", "dose": "50 µg/kg", "Cmax": "1.72 ng/mL"}
{"Compound": "O=C(Nc1cccnn1)N1CCN([C@@H]2CCOc3cc(C(F)(F)F)ccc32)CC1", "host": "male Sprague-Dawley rat", "matrix": "plasma", "route": "oral", "dose": "3 mg/kg", "Cmax": "1520 nM"}
{"Compound": "N=c1c2c(-c3ccccc3)c(-c3ccccc3)n(Cc3ccccc3)c2ncn1[C@H]1CC[C@H](O)CC1", "host": "male Sprague-Dawley rat", "matrix": "plasma", "route": "oral", "dose": "2 mg/kg", "setting": "single dose", "Cmax": "133 ng/mL"}
{"Compound": "CCC[C@@](N)(CO)CCc1ccc(OCCCCCC(C)C)cc1", "host": "rat", "matrix": "plasma", "route": "oral", "dose": "100 mg/kg", "Cmax": "1030 nM"}
{"Compound": "[2H]C([2H])(c1cc(F)c(F)cc1F)n1c(=O)n(Cc2ncn(C)n2)c(=O)[nH]/c1=N\\c1cc2cn(C)nc2cc1Cl", "host": "male Sprague-Dawley rat", "matrix": "plasma", "route": "intravenous", "dose": "5 mg/kg", "Cmax": "25200 ng/mL"}
{"Compound": "Cc1ncc(C)n2nc(/C=C/c3nc(N4CCCC4)cc(N4CCOCC4)n3)nc12", "host": "male Sprague-Dawley rat", "matrix": "plasma", "route": "oral", "dose": "0.3 mg/kg", "Cmax": "36 nM"}
{"Compound": "CCCCCn1nc(C(=O)Nc2cccc3ccccc23)c2ccccc21", "host": "male Long-Evans rat", "matrix": "plasma", "route": "intraperitoneal", "dose": "3 mg/kg", "Cmax": "213 ng/mL"}
{"Compound": "CCCCCCCC(=O)N[C@@H](CCCCN)C(=O)N[C@@H](CCCCN)C(=O)N[C@@H](C)C(=O)N[C@@H](CC(C)C)C(=O)N[C@@H](CCCCN)C(=O)N[C@@H](CC(C)C)C(=O)N[C@@H](C)C(=O)N[C@@H](CCCCN)C(=O)N[C@@H](CCCCN)C(=O)N1CCC[C@H]1C(=O)N[C@@H](CC(C)C)C(=O)N[C@@H](CCCCN)C(=O)N[C@@H](CC(C)C)C(=O)N[C@@H](CC(C)C)C(=O)N[C@@H](CCCCN)C(N)=O", "host": "male Sprague-Dawley rat", "matrix": "blood", "route": "intravenous", "dose": "3 mg/kg", "setting": "infusion", "Cmax": "273 ng/mL"}
{"Compound": "O=C([O-])C(=O)[O-].[NH-][C@@H]1CCCC[C@H]1[NH-].[Pt+4] (relative stereo)", "host": "rat", "matrix": "plasma", "route": "intravenous", "dose": "5 mg/kg", "Cmax": "2450 ng/mL"}
{"Compound": "COc1ncccc1-c1cnn2ccc(N3CCN(C(=O)OC(C)C)CC3)nc12", "host": "rat", "matrix": "plasma", "route": "oral", "dose": "10 mg/kg", "Cmax": "3100 nM"}
